Publication PMC5624809 (Journal of the American Chemical Society, 2017)
Where two headings read alike, the source gives them in different places. Marks after values point to notes of the source that are not given here. Each block holds one compound with its values, some of them ahead of it.

Tests used:
FXa [1] = experiment: in vitro inhibition of the activity of FXa; format: biochemical; conditions: for IC50: read-out: Anti-FXa activity (IC50)
antithrombin (AT) [2] = target: T1, antithrombin (AT) (Homo sapiens, UniProt P01008); experiment: AT-binding affinity analysis using isothermal titration calorimetry; conditions: for Binding affinity (Kd) to AT / Kd: ITC; for Kd: read-out: Binding affinity (Kd) to AT
T1 sequence (P01008 33-464): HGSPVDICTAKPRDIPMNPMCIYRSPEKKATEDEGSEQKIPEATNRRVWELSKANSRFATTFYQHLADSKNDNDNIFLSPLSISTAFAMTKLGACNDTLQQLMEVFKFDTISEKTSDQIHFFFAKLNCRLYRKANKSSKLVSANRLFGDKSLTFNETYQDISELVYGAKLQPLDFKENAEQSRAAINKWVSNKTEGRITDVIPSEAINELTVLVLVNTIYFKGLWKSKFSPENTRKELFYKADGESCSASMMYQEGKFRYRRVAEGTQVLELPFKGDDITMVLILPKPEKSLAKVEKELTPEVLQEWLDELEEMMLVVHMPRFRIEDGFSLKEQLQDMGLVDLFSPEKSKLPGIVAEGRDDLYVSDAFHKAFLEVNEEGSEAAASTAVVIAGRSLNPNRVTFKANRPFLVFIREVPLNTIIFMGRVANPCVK

FXa [3] = experiment: anti-FXa effect in a rat model; format: in vivo
Summary of the method: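 Anti-Xa activity measured at several time points after dosing, with a saline-treated group as control. Values are mean ± S.D. (n = 4). Each treated group was compared with control by two-tailed Student's t-test, with p < 0.05 flagged.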

FXa [4] = conditions: cited from earlier work
antithrombin (AT) [5] = target: T1, antithrombin (AT); conditions: cited from earlier work
antithrombin (AT) [6] = target: T1, antithrombin (AT); conditions: read-out: Binding affinity (Kd) to AT; affinity coelectrophoresis; cited from earlier work

Compound: O=C(O)C1OC(OC2C(COS(=O)(=O)O)OC(OC3C(C(=O)O)OC(OC4C(COS(=O)(=O)O)OC(OC5C(C(=O)O)OC(Oc6ccc([N+](=O)[O-])cc6)C(O)C5O)C(NS(=O)(=O)O)C4OS(=O)(=O)O)C(OS(=O)(=O)O)C3O)C(NS(=O)(=O)O)C2O)C(O)C(O)C1OC1OC(COS(=O)(=O)O)C(O)C(O)C1NS(=O)(=O)O (stereo not drawn) [Comp 2, GlcNS6S-GlcA-GlcNS6S-IdoA2S-GlcNS3S6S-GlcA-pNP]
Anti-FXa activity (IC50) (FXa [1]): No inhibition
Binding affinity (Kd) to AT (antithrombin (AT) [2]): No binding

Compound: O=C(O)[C@H]1O[C@@H](O[C@H]2[C@H](OS(=O)(=O)O)[C@@H](NS(=O)(=O)O)[C@@H](O[C@H]3[C@H](O)[C@@H](OS(=O)(=O)O)[C@H](O[C@H]4[C@H](OS(=O)(=O)O)[C@@H](NS(=O)(=O)O)[C@@H](O[C@H]5[C@H](O)[C@@H](O)[C@H](Oc6ccc([N+](=O)[O-])cc6)O[C@@H]5C(=O)O)O[C@@H]4COS(=O)(=O)O)O[C@H]3C(=O)O)O[C@@H]2COS(=O)(=O)O)[C@H](O)[C@@H](O)[C@@H]1O[C@H]1O[C@H](COS(=O)(=O)O)[C@@H](O)[C@H](O)[C@H]1NS(=O)(=O)O [Comp 3, GlcNS6S-GlcA-GlcNS3S6S-IdoA2S-GlcNS3S6S-GlcA-pNP]
anti-FXa activity (in words) (FXa [1]): strong anti-FXa activity
IC50 (FXa [1]): 11 nM

Compound: O=C(O)C1OC(OC2C(COS(=O)(=O)O)OC(OC3C(C(=O)O)OC(OC4C(COS(=O)(=O)O)OC(OC5C(C(=O)O)OC(Oc6ccc([N+](=O)[O-])cc6)C(O)C5O)C(NS(=O)(=O)O)C4O)C(OS(=O)(=O)O)C3O)C(NS(=O)(=O)O)C2OS(=O)(=O)O)C(O)C(O)C1OC1OC(COS(=O)(=O)O)C(O)C(O)C1NS(=O)(=O)O (stereo not drawn) [GlcA2S-containing 6-mer, GlcNS6S-GlcA-GlcNS3S6S-GlcA2S-GlcNS6S-GlcA-pNP]
anti-FXa activity (in words) (FXa [4]): did not display anti-FXa activity
Binding affinity (Kd) to AT (antithrombin (AT) [5]): No binding ^d

Compound: O=C(O)C1OC(OC2C(COS(=O)(=O)O)OC(OC3C(C(=O)O)OC(OC4C(COS(=O)(=O)O)OC(OC5C(C(=O)O)OC(Oc6ccc([N+](=O)[O-])cc6)C(O)C5O)C(NS(=O)(=O)O)C4O)C(O)C3O)C(NS(=O)(=O)O)C2OS(=O)(=O)O)C(O)C(O)C1OC1OC(COS(=O)(=O)O)C(O)C(O)C1NS(=O)(=O)O (stereo not drawn) [IdoA-containing 6-mer, GlcNS6S-GlcA-GlcNS3S6S-IdoA-GlcNS6S-GlcA-pNP]
anti-FXa activity (in words) (FXa [4]): exhibited anti-FXa activity
IC50 (FXa [4]; read-out: Anti-FXa activity (IC50)): 29.2 nM
Kd (antithrombin (AT) [5]; read-out: Binding affinity (Kd) to AT): 32.6 ± 5.3 nM

Continued, in another order:

IC50 (FXa [1]): 10.9 nM
AT binding (in words) (antithrombin (AT) [2]): high AT-binding affinity
Kd (antithrombin (AT) [2]): 5.6 ± 2.6 nM
Compound: O=C(O)[C@H]1O[C@@H](Oc2ccc([N+](=O)[O-])cc2)[C@H](O)[C@@H](O)[C@@H]1O[C@H]1O[C@H](COS(=O)(=O)O)[C@@H](O[C@@H]2O[C@@H](C(=O)O)[C@@H](O[C@H]3O[C@H](COS(=O)(=O)O)[C@@H](O[C@@H]4O[C@@H](C(=O)O)[C@@H](O[C@H]5O[C@H](COS(=O)(=O)O)[C@@H](O[C@@H]6O[C@H](C(=O)O)[C@@H](O[C@H]7O[C@H](COS(=O)(=O)O)[C@@H](O)[C@H](O)[C@H]7NS(=O)(=O)O)[C@H](O)[C@H]6O)[C@H](OS(=O)(=O)O)[C@H]5NS(=O)(=O)O)[C@H](O)[C@H]4OS(=O)(=O)O)[C@H](OS(=O)(=O)O)[C@H]3NS(=O)(=O)O)[C@H](O)[C@H]2OS(=O)(=O)O)[C@H](O)[C@H]1NS(=O)(=O)O [Comp 6, GlcNS6S-GlcA-GlcNS3S6S-IdoA2S-GlcNS3S6S-IdoA2S-GlcNS6S-GlcA-pNP]
anti-FXa activity (in words) (FXa [1]): displaying anti-FXa activity

IC50 (FXa [1]): 12.2 nM
Compound: CO[C@H]1O[C@H](COS(=O)(=O)O)[C@@H](O[C@@H]2O[C@@H](C(=O)O)[C@@H](O[C@H]3O[C@H](COS(=O)(=O)O)[C@@H](O[C@@H]4O[C@H](C(=O)O)[C@@H](O[C@H]5O[C@H](COS(=O)(=O)O)[C@@H](O)[C@H](O)[C@H]5NS(=O)(=O)O)[C@H](O)[C@H]4O)[C@H](OS(=O)(=O)O)[C@H]3NS(=O)(=O)O)[C@H](O)[C@H]2OS(=O)(=O)O)[C@H](O)[C@H]1NS(=O)(=O)O [Fondaparinux, GlcNS6S-GlcA-GlcNS3S6S-IdoA2S-GlcNS6S-OMe, reference compound]
persistence of anti-FXa effect in vivo (FXa [3]; time after administration): persisted after 8 hours

IC50 (FXa [1]): 9.4 nM
Compound: GlcNAc6S-GlcA-GlcNS3S6S-IdoA2S-GlcNS6S-IdoA2S-GlcNS6S-GlcA-pNP [Comp 11*]
Kd (antithrombin (AT) [6]): 8 ± 3 nM

IC50 (FXa [1]): 9.1 nM
Compound: GlcNS6S-GlcA-GlcNS3S6S-IdoA2S-GlcNS6S-GlcA-pNP [Comp 8*]
anti-FXa activity (in words) (FXa [1]): displayed anti-FXa activity
Kd (antithrombin (AT) [6]): 7 ± 2 nM

IC50 (FXa [1]): 7.7 nM
AT binding (in words) (antithrombin (AT) [2]): binds to AT tightly
Kd (antithrombin (AT) [2]): 5.1 ± 1.4 nM
Compound: GlcNS6S-GlcA-GlcNS6S-IdoA2S-GlcNS3S6S-IdoA2S-GlcNS6S-GlcA-pNP [Comp 5]
anti-FXa potency in vivo (FXa [3]; within 30 min after the drug was administered): comparable anti-FXa potency to that of fondaparinux and compound 11*
anti-FXa activity (in words) (FXa [1]): strong anti-FXa activity

Anti-FXa activity (IC50) (FXa [1]): No inhibition
Binding affinity (Kd) to AT (antithrombin (AT) [2]): No binding ^c
Compound: GlcNS-GlcA-GlcNS-IdoA2S-GlcNS3S-IdoA2S-GlcNS-GlcA-pNP [Comp 4]
